Measurements as given in ChEMBL document CHEMBL1122033, “Chemistry and hypoglycemic activity of N-[[(Dialkylamino)alkoxy]phenyl]benzamidines” (J Med Chem, 1982).
“And” between values parts separate entries of the source, which are not always exact repeats. Equal values may be shown once.

Key:
Rattus norvegicus [1] = assay: Evaluated in glucose-primed, fasted rat for the percentage reduction in blood glucose level as compared to control groups at a dose of 50 mg of free base / kg body weight administered orally; type: functional
How it was run: (§1)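 Male Sprague–Dawley rats, 140–150 g, groups of six, fasted 16 h. Each rat got 100 mg glucose s.c. in 0.5 mL isotonic NaCl, then the test agent at once orally as an aqueous carboxymethylcellulose suspension (0.5 mL); controls got vehicle. At 2 h, under light ether, blood was taken by cardiac puncture. Glucose was read by Autoanalyzer (Hoffman method). Values are percent difference from vehicle controls.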

[2] = Lethal dose required to produce 50% lethality in male and female carworth farms CF-1 strain mice weighing 16-25 g administered intraperitoneally; type: toxicity, organism-based; conditions: both, CF-1, mouse, in vivo, ip
How it was run: (§2)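 Four mice per dose level. Drug dissolved in distilled water and suspended in 0.5% carboxymethylcellulose or 0.5% gelatin, with pH adjusted by 1 N HCl or 1 N NaOH where the drug tolerated it. Doses logarithmically spaced, given orally or intraperitoneally. Mice observed 7 days after dosing. LD50 derived by the Bliss method, expressed in mg/kg.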

Rattus norvegicus [3] = assay: Evaluated in glucose primed, adrenalectomized rat for the percentage reduction in blood glucose level as compared to pretreatment blood glucose values at a dose of 25 mg of free base / kg body weight administered orally; type: functional
How it was run: (§3)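 Male Sprague–Dawley rats were adrenalectomized 7 days before testing, fasted 16 h, and given 100 mg glucose s.c. per rat. Drug was given orally at once; controls received an equal volume of saline. Blood was taken by cardiac puncture after 2 h. Percent reduction in blood glucose is versus pretreatment values.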

Monkey [4] = assay: Evaluated in normal, fasted monkey for the percentage reduction in blood glucose level as compared to pretreatment blood glucose values at a dose of 70 mg of free base / kg body weight administered orally; type: functional, Cercopithecidae
How it was run: (§4)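 Male and female rhesus monkeys (2–3 kg) were food-deprived, with water, for 18 h. Pretreatment blood was taken from the popliteal vein. Dosing was oral by stomach tube, with repeat sampling 5 h post-dose. Results are percent reduction in blood glucose relative to pretreatment values.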

Rattus norvegicus [5] = assay: Evaluated in glucose-primed, fasted rat for the percentage reduction in blood glucose level as compared to control groups at a dose of 25 mg of free base / kg body weight administered orally; type: functional; how it was run: as §1
[6] = (§5) Lethal dose required to produce 50% lethality in male and female carworth farms CF-1 strain mice weighing 16-25 g administered orally; conditions: both, CF-1, in vivo, po
Rattus norvegicus [7] = assay: Evaluated in alloxanized, diabetic rat for the percentage reduction in blood glucose level as compared to pretreatment blood glucose values at a dose of 100 mg of free base / kg body weight administered orally; type: functional
How it was run: (§6)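 Three days later, rats positive for urine glucose (reagent strip) formed groups of six. Tail-vein blood was taken before oral dosing and again at 5 h. Percent reduction is versus pretreatment glucose.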

Rattus norvegicus [8] = assay: Compound was evaluated for the blood sugar lowering (hypoglycemic activity ) in the glucose-primed rat at a dose of 50 mg of base/kg; type: functional; how it was run: as §1
Rattus norvegicus [9] = assay: Evaluated in alloxanized, diabetic rat for the percentage reduction in blood glucose level as compared to pretreatment blood glucose values at a dose of 200 mg of free base / kg body weight administered orally; type: functional; how it was run: as §6
Monkey [10] = assay: Evaluated in normal, fasted monkey for the percentage reduction in blood glucose level as compared to pretreatment blood glucose values at a dose of 50 mg of free base / kg body weight administered orally; type: functional, Cercopithecidae; how it was run: as §4
Monkey [11] = assay: Evaluated in normal, fasted monkey for the percentage reduction in blood glucose level as compared to pretreatment blood glucose values at a dose of 60 mg of free base / kg body weight administered orally; type: functional, Cercopithecidae; how it was run: as §4
Monkey [12] = assay: Evaluated in normal, fasted monkey for the percentage reduction in blood glucose level as compared to pretreatment blood glucose values at a dose of 25 mg of free base / kg body weight administered orally; type: functional, Cercopithecidae; how it was run: as §4
Cavia porcellus [13] = assay: Evaluated in normal, fasted guinea pig for the percentage reduction in blood glucose level as compared to pretreatment blood glucose values at a dose of 100 mg of free base / kg body weight administered orally; type: functional
How it was run: (§7)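 Male and female Hartley guinea pigs, 450–500 g, were food-deprived (water allowed) 18 h and split by sex into groups of four. A zero-time blood sample was taken by cardiac puncture, then drug was given, and blood was drawn again 5 h later. Percent reduction in blood glucose is relative to pretreatment values.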

Rattus norvegicus [14] = assay: Evaluated in glucose-primed, fasted rat for the percentage reduction in blood glucose level as compared to control groups at a dose of 10 mg of free base / kg body weight administered orally; type: functional; how it was run: as §1
Rattus norvegicus [15] = assay: Compound was evaluated for the blood sugar lowering (hypoglycemic activity) in the glucose-primed rat at a dose of 100 mg/kg; Increase in blood sugar level.; type: functional; how it was run: as §1
[16] = Lethality in 50% (LD50) of male and female CF-1 strain mice weighing 16-25g, intraperitoneal administration; type: ADME, organism-based; conditions: both, CF-1, mouse, in vivo, ip; how it was run: as §2
[17] = Dose that produces lethality in 50% (LD50) of male and female carworth farms CF-1 strain mice weighing 16-25 g oral (po) route of administration; type: ADME, organism-based; conditions: both, CF-1, mouse, in vivo; how it was run: as §2
Rattus norvegicus [18] = assay: Evaluated in glucose-primed, fasted rat for the percentage reduction in blood glucose level as compared to control groups at a dose of 100 mg of free base / kg body weight administered orally; type: functional; how it was run: as §1
Rattus norvegicus [19] = assay: Evaluated in glucose-primed, fasted rat for the percentage reduction in blood glucose level as compared to control groups at a dose of 150 mg of free base / kg body weight administered orally; type: functional; how it was run: as §1
Cavia porcellus [20] = assay: Evaluated in normal, fasted guinea pig for the percentage reduction in blood glucose level as compared to pretreatment blood glucose values at a dose of 100 mg of free base / kg body weight administered orally
Rattus norvegicus [21] = assay: Blood sugar lowering (hypoglycemic activity) in the glucose-primed rat at a dose of 100 mg/kg; Decrease in blood sugar level.; type: functional; how it was run: as §1
Rattus norvegicus [22] = assay: Evaluated in alloxanized, diabetic rat for the percentage reduction in blood glucose level as compared to pretreatment blood glucose values at a dose of 150 mg of free base / kg body weight administered orally; type: functional; how it was run: as §6
[23] = as §5; type: toxicity, organism-based; conditions: both, CF-1, mouse, in vivo, po; how it was run: as §2
Rattus norvegicus [24] = assay: Evaluated in glucose-primed, fasted rat for the percentage reduction in blood glucose level after 2 hr as compared to control groups at a dose of 10 mg of free base / kg body weight administered orally; type: functional; how it was run: as §1
Rattus norvegicus [25] = assay: Evaluated in glucose primed, adrenalectomized rat for the percentage reduction in blood glucose level after 2 hr as compared to pretreatment blood glucose values at a dose of 20 mg of free base / kg body weight administered orally; type: functional; how it was run: as §3
Cavia porcellus [26] = assay: Evaluated in normal, fasted guinea pig for the percentage reduction in blood glucose level after 5 hr as compared to pretreatment blood glucose values at a dose of 125 mg of free base / kg body weight administered orally; type: functional; how it was run: as §7
Cavia porcellus [27] = assay: Evaluated in normal, fasted guinea pig for the percentage reduction in blood glucose level after 5 hr as compared to pretreatment blood glucose values at a dose of 100 mg of free base / kg body weight administered orally; type: functional; how it was run: as §7
Rattus norvegicus [28] = assay: Evaluated in glucose-primed, fasted rat for the percentage reduction in blood glucose level after 2 hr as compared to control groups at a dose of 250 mg of free base / kg body weight administered orally; type: functional; how it was run: as §1
Rattus norvegicus [29] = assay: Evaluated in glucose primed, adrenalectomized rat for the percentage reduction in blood glucose level after 2 hr as compared to pretreatment blood glucose values at a dose of 10 mg of free base / kg body weight administered orally; type: functional; how it was run: as §3
Monkey [30] = assay: Evaluated in normal, fasted monkey for the percentage reduction in blood glucose level after 5 hr as compared to pretreatment blood glucose values at a dose of 20 mg of free base / kg body weight administered orally; type: functional, Cercopithecidae; how it was run: as §4
Monkey [31] = assay: Evaluated in normal, fasted monkey for the percentage reduction in blood glucose level after 5 hr as compared to pretreatment blood glucose values at a dose of 40 mg of free base / kg body weight administered orally; type: functional, Cercopithecidae; how it was run: as §4
Rattus norvegicus [32] = assay: Evaluated in glucose-primed, fasted rat for the percentage reduction in blood glucose level after 2 hr as compared to control groups at a dose of 500 mg of free base / kg body weight administered orally; type: functional; how it was run: as §1
Cavia porcellus [33] = assay: Evaluated in normal, fasted guinea pig for the percentage reduction in blood glucose level after 5 hr as compared to pretreatment blood glucose values at a dose of 150 mg of free base / kg body weight administered orally; type: functional; how it was run: as §7
Rattus norvegicus [34] = assay: Evaluated in glucose-primed, fasted rat for the percentage reduction in blood glucose level after 2 h as compared to control groups at a dose of 25 mg of free base / kg body weight administered orally; type: functional; how it was run: as §1
Cavia porcellus [35] = assay: Evaluated in normal, fasted guinea pig for the percentage reduction in blood glucose level after 5 hr as compared to pretreatment blood glucose values at a dose of 160 mg of free base / kg body weight administered orally; type: functional; how it was run: as §7

## Br.CC(C)N(CCCOc1ccc(N/C(=N\c2ccccc2)c2ccccc2)cc1)C(C)C
Rattus norvegicus [1]
  Reduction: 32.2%
[2]
  LD50: 140 mg/kg
Rattus norvegicus [3]
  Reduction: 30.6%
Monkey [4]
  Reduction: 39%
Rattus norvegicus [5]
  Reduction: 21.2%
[6]
  LD50: 347 mg/kg
Rattus norvegicus [7]
  Reduction: 15%
Rattus norvegicus [8]
  Change: 32.2%
Rattus norvegicus [9]
  Reduction: 21.5%
Monkey [10]
  Reduction: 26.5%
Monkey [11]
  Reduction: 32.3%
Monkey [12]
  Reduction: 0%
Cavia porcellus [13]
  Reduction: 33.5% and 20%
Rattus norvegicus [14]
  Reduction: 10.9%

## Br.c1ccc(/N=C(\Nc2ccc(OCCN3CCCC3)cc2)c2ccccc2)cc1
Rattus norvegicus [15]
  Change: 35%
[16]
  LD50: 117 mg/kg
[17]
  LD50: 500 mg/kg

## Br.CC(C)N(CCOc1ccc(N/C(=N\c2ccccc2)c2ccccc2)cc1)C(C)C
Rattus norvegicus [1]
  Reduction: 12.9%
[2]
  LD50: 273 mg/kg
Rattus norvegicus [18]
  Reduction: 31.2%
Rattus norvegicus [3]
  Reduction: 33.4%
Rattus norvegicus [19]
  Reduction: 32%
Rattus norvegicus [7]
  Reduction: 16.5%
Cavia porcellus [20]
  Reduction: 10.6%
Rattus norvegicus [21]
  Change: 31.2%
Monkey [10]
  Reduction: 31.9%
Rattus norvegicus [22]
  Reduction: 37.3%
Monkey [11]
  Reduction: 45%
Monkey [12]
  Reduction: 0%
[23]
  LD50: 900 mg/kg

## Cc1ccc(S(=O)(=O)NC(=O)NN2CCCCCC2)cc1 [TOLAZAMIDE]
Rattus norvegicus [24]
  Reduction: 28.1%
Rattus norvegicus [25]
  Reduction: 85.6%
Cavia porcellus [26]
  Reduction: 26.7%
Cavia porcellus [27]
  Reduction: 33.5%
Rattus norvegicus [28]
  Reduction: 42.9%
Rattus norvegicus [7]
  Reduction: 0%
Rattus norvegicus [29]
  Reduction: 75.8%
Monkey [30]
  Reduction: 11%
Monkey [31]
  Reduction: 26.7%
Rattus norvegicus [32]
  Reduction: 51.1%
Cavia porcellus [33]
  Reduction: 30.4%
Rattus norvegicus [34]
  Reduction: 50%
Cavia porcellus [35]
  Reduction: 25%
